Source: PubChem BioAssay (The Scripps Research Institute Molecular Screening Center)
Hits are enriched below; roughly 3.1% of the tested compounds scored in any of these assays.
GPR7 antagonist: blocks human GPR7 receptor signaling | P48145 | AID 1861 | inhibition, % at 4.4 µM | GPR7-expressing cells, fluorescence antagonist assay | actives 1.1% (n = 290,000); in the data active means inhibition above about 16%, passing the limit was not always enough;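 further: cells stimulated with the agonist NPW; 0% = agonist with vehicle and 100% = vehicle without agonist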
OX1R antag-1: OX1R (human) antagonism; O43613; OX1R-expressing cells, FRET antagonist read-out; inhibition, % at 6.6 µM; actives 1.8% (n = 330,000); in the data active means inhibition mostly above about 38%, no sharp cut-off; inactive means mostly below about 40%;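 further: 0% = agonist challenge alone and 100% = reference antagonist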
Target sequence (O43613 whole entry, looked up): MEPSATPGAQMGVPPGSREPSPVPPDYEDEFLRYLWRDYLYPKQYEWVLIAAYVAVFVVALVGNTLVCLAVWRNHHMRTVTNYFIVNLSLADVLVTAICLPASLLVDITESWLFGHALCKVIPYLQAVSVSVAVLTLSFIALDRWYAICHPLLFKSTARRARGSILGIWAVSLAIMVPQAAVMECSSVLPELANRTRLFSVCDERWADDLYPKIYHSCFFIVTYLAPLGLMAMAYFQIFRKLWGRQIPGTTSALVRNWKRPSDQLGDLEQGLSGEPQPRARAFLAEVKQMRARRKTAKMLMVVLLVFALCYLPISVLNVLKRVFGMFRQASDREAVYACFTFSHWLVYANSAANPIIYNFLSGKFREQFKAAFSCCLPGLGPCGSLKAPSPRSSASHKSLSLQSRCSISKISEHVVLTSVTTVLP
OX1R antag-2: human HCRTR1 antagonism. O43613. CHO/OX1R cells, Fluo-8 calcium fluorescence, orexin A. inhibition, % at 5 µM. actives 0.43% (n = 330,000);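 active means inhibition above its plate's threshold, mean inhibition of all tested compounds on the plate plus 3 SD, cut at about 37% in these data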;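 further: 0% = orexin A challenge wells and 100% = SB-334867-A antagonist wells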
CHO parental Ca: signal in parental CHO cells, OX1R antagonist counter-screen | actives 0.63% (n = 330,000) | parental CHO-K1, ATP-induced calcium, Fluo-8 fluorescence | AID 463079 | inhibition, % at 5.6 µM;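 active means inhibition above that plate's mean sample inhibition plus 3 SD, cut at about 26% in these data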;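 further: 0% = ATP-challenged DMSO wells and 100% = DMSO wells without ATP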
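test system = CHO parental line | reagent = ATP stimulus | measured by = intracellular calcium via Fluo-8 no-wash fluorescent dye | control set = ATP and no-ATP DMSO wells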
GalR3 antagonist: human GalR3 antagonism; O60755; HEK293 GalR3-CNG cAMP membrane potential fluorescence; galR3 body fused to GalR1 C-terminus; inhibition, % at 3 µM; AID 651719; actives 0.44% (n = 360,000);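 active means inhibition above the screen-wide average plus 3 SD, cut at about 13% in these data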;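 further: forskolin and galanin both at EC90 stimulate the cells; cAMP rise reported by CNG channel membrane potential dye signal; 0% = forskolin plus galanin with DMSO and 100% = forskolin alone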
Target sequence (O60755 1-299 limits assumed): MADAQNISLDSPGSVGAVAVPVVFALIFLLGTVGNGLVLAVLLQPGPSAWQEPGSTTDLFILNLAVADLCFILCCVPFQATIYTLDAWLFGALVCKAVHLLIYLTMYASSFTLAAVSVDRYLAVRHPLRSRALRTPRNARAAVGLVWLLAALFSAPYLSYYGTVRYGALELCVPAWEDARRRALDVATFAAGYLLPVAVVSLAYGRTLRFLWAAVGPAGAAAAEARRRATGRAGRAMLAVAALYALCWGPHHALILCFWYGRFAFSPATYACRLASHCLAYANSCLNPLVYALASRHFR
GalR3 antag conf: GalR3 (human) antagonism, confirmation; shares compounds with GalR3 antagonist; HEK293 GalR3 CNG cAMP biosensor, membrane potential fluorescence; galR3 fused to GalR1 carboxy tail; challenged with forskolin and galanin at EC90; inhibition, % at 3 µM; actives 59% (n = 1,600);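 active means inhibition above the primary screen's cutoff, the mean inhibition of all screened compounds plus 3 SD, cut at about 13% in these data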;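 further: 0% = forskolin plus galanin and 100% = forskolin alone with DMSO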
CNG parental: acts as nonspecific agonist in parental HEK-CNG cells | shares compounds with GalR3 antagonist | HEK293-CNG parental cells, cAMP membrane potential fluorescence; normalised: DMSO wells 0%, forskolin wells 100% | activation, % at 3 µM | actives 10% (n = 1,600); in the data active means activation above about 1.3%
Active calls of the source: *; · = no result given.

SMILES | GPR7 antagonist | OX1R antag-1 | OX1R antag-2 | CHO parental Ca | GalR3 antagonist | GalR3 antag conf | CNG parental
CCOC(=O)C1C(C(=O)NN)C1C(=O)Nc1ccccc1 (stereo unspecified) | 1.8 | 15.0 | -22.6 | -18.7 | -6.4 | · | ·
COc1ccc(C(=O)N2CCN(c3ccc(C)cc3C)CC2)cc1OC | -5.7 | 21.6 | -2.0 | -14.4 | 1.7 | · | ·
Cc1cc(=O)[nH]c(N/N=C/c2cccc([N+](=O)[O-])c2)n1 | -4.8 | 28.8 | 4.4 | -8.9 | -1.2 | · | ·
N#C/C(=C\c1cc2c(cc1Br)OCO2)c1ccc(C(=O)O)cc1 | -7.9 | 15.7 | -11.8 | 100.0* | 17.2* | 0.7 | 1.2*
COc1ccccc1Oc1ccc2c(c1)C(=O)N(c1cccc3ncccc13)C2=O | -0.4 | · | · | · | 57.9* | 45.8* | -0.8
NC(=O)c1c(-c2ccc(Cl)cc2Cl)csc1NC(=O)Cc1ccccc1 | -5.9 | 57.9* | 9.5 | 55.7* | 95.1* | 113.4* | -1.1
CC1/C(=N/O)CC(c2ccccc2)NC1c1ccccc1 (stereo unspecified) | 3.5 | 22.7 | -4.3 | -11.2 | -6.8 | · | ·
CC(Nc1ncnc2sccc12)c1ccccc1 (stereo unspecified) | 10.0 | 35.7 | 12.3 | 41.7* | 93.7* | 105.2* | 0.3
Cn1cnc([N+](=O)[O-])c1S(=O)(=O)c1ccc(Cl)cc1 | 12.4 | · | · | · | 12.7* | 1.3 | 0.2
COc1ccc(-c2c3c(cc4ncn(Cc5ccccc5)c24)COC3=O)cc1 | · | 10.3 | -17.2 | -15.9 | 27.3* | 52.1* | 0.4
O=C(Cn1ncc(N2CCOCC2)c(Cl)c1=O)c1ccc(Cl)cc1 | 2.8 | 7.4 | -2.7 | -11.2 | -3.2 | · | ·
CCN1/C(=C/c2ccc3cc(C)ccc3[n+]2CC)Sc2cc(C)ccc21 | -1.3 | · | · | · | 49.7* | 61.7* | 6.2*
CC1CCCCC1NC(=O)c1ccc(S(=O)(=O)N2CCCC2)cc1 (stereo unspecified) | 2.1 | 11.2 | -14.9 | -7.3 | -3.3 | · | ·
CCN(CC)CCCN1C(=O)C(=O)/C(=C(/O)c2ccc(C)cc2)C1c1ccccn1 (stereo unspecified) | -7.3 | 76.0 | -24.4 | 2.1 | -3.5 | · | ·
CCC(CC)C(=O)Nc1cccc(C(=O)Nc2ccc(S(N)(=O)=O)cc2)c1 | -17.8 | 19.3 | -9.2 | -4.5 | -3.0 | · | ·
O=C(Oc1ccc(Br)cc1C(=O)/C=C/c1ccccc1F)c1ccco1 | 7.0 | 21.9 | 12.8 | -21.6 | 23.8* | 11.8 | 0.1
CCCCOc1ncnc2c1[nH]c1ccc(F)cc12 | 11.3 | 34.2 | 39.4 | 31.7* | 29.1* | 46.3* | 0.3
CCOC(=O)CC1C(=O)NCCN1C(=O)c1cccc(OC)c1 (stereo unspecified) | 6.1 | 7.9 | -10.9 | 7.1 | -8.3 | · | ·
O=C(CCC(=O)c1ccc(Cl)s1)Nc1ncccc1O | · | 10.1 | -0.6 | -18.9 | -6.9 | · | ·
C[C@@H]1NC(=O)c2cc([N+](=O)[O-])cc(I)c2NCCCC[C@@H](C(N)=O)NC(=O)[C@H](CCC(=O)O)NC1=O | -6.5 | 52.9 | -11.2 | 1.8 | · | · | ·
CCOC(=O)CC1CCCCN1C(=O)c1cc(COc2cccc3cnccc23)on1 (stereo unspecified) | 21.3 | 48.0* | 25.8 | 53.2* | 103.6* | 110.6* | -0.5
C[C@H](N)C(=O)OCc1ccc([N+](=O)[O-])cc1 | -14.8 | 12.5 | -1.7 | 4.0 | -6.2 | · | ·
CC(C)C(=O)NCCc1nc(-c2ccccc2)no1 | · | 3.3 | 5.2 | 7.1 | · | 0.6 | 0.1
Cc1ccc(C(=O)N2CCCC(CCC(=O)N3CCN(c4ccccn4)CC3)C2)cn1 (stereo unspecified) | -13.7 | 16.9 | -29.1 | -17.3 | 12.7* | 8.3 | -0.2
CCCc1c(Cc2cccc(F)c2)ncn1CCc1ccccc1OC | · | · | · | · | -7.5 | · | ·
SMILES | GPR7 antagonist | OX1R antag-1 | OX1R antag-2 | CHO parental Ca | GalR3 antagonist | GalR3 antag conf | CNG parental
Oc1cc2c(c(Cl)c1O)CCNCC2c1ccccc1 (stereo unspecified) | · | 11.6 | 1.6 | 5.9 | 25.9* | 32.1* | 0.7
COC(=O)c1sccc1NC(=O)c1ccc(C)cc1 | 13.0 | 23.2 | -31.9 | -13.6 | 0.3 | · | ·
Cc1ccc2nc(SCC(=O)Nc3cccc(F)c3)nc(=O)n2c1 | · | 28.2 | -21.1 | 1.8 | -4.3 | · | ·
O=C(Nc1ccc(F)c(Cl)c1)c1cc(C2CCCN(S(=O)(=O)c3cccc4cccnc34)C2)on1 (stereo unspecified) | · | · | · | · | 13.0* | 6.5 | -0.8
Brc1ccc(-c2ncc(-c3ccccc3)cn2)cc1 | 2.5 | 6.7 | 2.2 | 12.6 | · | 3.1 | 0.0
CC1(C)CC(=O)c2c(Cc3ccccc3)noc2C1 | -5.9 | 38.2 | -4.4 | -0.1 | 20.4* | 3.5 | 1.3*
CC1CCN(C(=O)COC(=O)c2ccc(Br)o2)CC1 | -4.7 | 13.0 | 4.4 | -8.3 | -6.7 | · | ·
C=C(C)[C@@H]1CC=C(CN2CCC(N3CCC(C(=O)N4CCCC4)CC3)CC2)CC1 | -17.4 | 2.8 | -25.0 | -7.5 | 19.5* | 2.8 | 4.4*
COc1cc(CCCN2C(=O)C(=O)NC[C@@H]2Cc2ccc(O)cc2)cc(OC)c1OC | · | 3.5 | -11.4 | -1.9 | 15.9* | 2.6 | 0.6
N#Cc1ccc(OCC(=O)Nc2ccc(N3CCCC3)cc2)cc1 | · | 7.7 | -7.1 | -8.5 | -5.2 | · | ·
Cc1ccc2[nH]c(=O)c(CN(Cc3nnnn3C3CCCC3)C3CCCCC3)cc2c1 | -8.0 | 16.4 | -1.5 | -20.7 | 13.7* | 0.8 | 0.5
O=C(CSc1ncc(C(F)(F)F)cc1Cl)NCC1CCCO1 (stereo unspecified) | -3.6 | 4.3 | -16.1 | -13.1 | 13.3* | 1.8 | 0.7
Cc1cc(Br)cn2c(Cc3ccccc3C(F)(F)F)c(-c3ccco3)nc12 | · | · | · | · | 17.8* | 44.5* | 1.1
COc1ccc(C(=O)NCC(=O)OCC(=O)c2ccc3c(c2)NC(=O)CO3)cc1OC | -4.4 | 17.0 | -5.8 | -3.6 | 72.5* | -2.4 | -0.1
Cc1nn(-c2ccccc2)c(C)c1C(=O)OCC(=O)c1c(N)n(CC(C)C)c(=O)n(C)c1=O | -0.2 | 9.6 | 17.9 | 25.9 | -4.2 | · | ·
O=C(O)c1cc(-c2ccccc2)nc2nc(N3CCCCC3)sc12 | -3.2 | 6.0 | 2.0 | 1.6 | 12.9* | 0.2 | 0.0
CN(C)S(=O)(=O)N1CCC(Oc2cccc(C(=O)NC3CCCCCC3)c2)CC1 | 14.8 | 57.2 | -10.2 | 26.1 | 28.9* | 99.9* | -0.3
